The list is not random: actives were taken first. Their share in the collection is about 4.1%.
KCNQ1 inh: human KCNQ1 channel inhibition | P51787 | CHO-K1 KCNQ1, FluxOR thallium flux fluorescence; active compounds read high | B-score at 10 µM | 1.3% of 310,000 active;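 active means compounds whose thallium flux B-score, printed positive for inhibition, exceeds three library SD while starting fluorescence stays within three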;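 further: channel opened by potassium depolarization with thallium stimulus after 20 min compound exposure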
KCNQ1 pot: human KCNQ1 channel potentiation or activation. CHO-K1 KCNQ1, thallium flux FluxOR fluorescence; active compounds read high. B-score at 10 µM. 0.35% of 310,000 active;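 active means fluorescence ratio B-score, a plate-corrected score, at least three library SD, with initial intensity B-score within 5 SD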
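Doses: Single concentration per compound, DMSO matched to controls | Test system: KCNQ1-transfected CHO-K1 cells | Timing: 90 min dye loading and 20 min compound exposure, both at room temperature | Measured by: Kinetic FluxOR thallium fluorescence, 10-s 1-Hz baseline, 110-s post-stimulus read | Medium: Assay buffer with matched DMSO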
KCNK3 block: human KCNK3 channel inhibition, primary screen; CHO-KCNK3 thallium flux, FluxOR fluorescence; active compounds read low; O14649; B-score at 10 µM; 0.84% of 340,000 active; AID 602410;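 active means B-score under library mean minus 4 SD, starting fluorescence ratio at most library mean plus 5 SD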;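 further: more negative B-score means stronger inhibition of thallium flux through KCNK3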
Target sequence (O14649 whole entry, looked up): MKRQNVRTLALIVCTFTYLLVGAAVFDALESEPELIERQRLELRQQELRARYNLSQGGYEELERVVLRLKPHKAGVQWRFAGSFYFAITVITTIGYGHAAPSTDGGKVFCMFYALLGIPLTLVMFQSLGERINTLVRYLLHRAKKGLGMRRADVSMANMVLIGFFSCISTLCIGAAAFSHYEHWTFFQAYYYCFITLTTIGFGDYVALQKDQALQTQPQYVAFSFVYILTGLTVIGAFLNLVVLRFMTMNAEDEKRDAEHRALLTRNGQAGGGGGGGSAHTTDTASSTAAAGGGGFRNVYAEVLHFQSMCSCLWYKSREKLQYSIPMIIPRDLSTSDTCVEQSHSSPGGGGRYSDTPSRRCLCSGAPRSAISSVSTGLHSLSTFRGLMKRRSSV
hERG rescue: compounds protecting human hERG from proarrhythmic drug block; CHO-hERG, FluxOR thallium flux, dofetilide IC70 present; activation (rescue from dofetilide block), less the hit threshold, % at 10 µM; 0.51% of 310,000 active; Q12809;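 active means activation above the mean of controls blocked by dofetilide plus 5 SD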;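 further: thallium influx through hERG after potassium depolarization seen as dye fluorescence rise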
KCNK9 block: human KCNK9 channel inhibition; HEK293 KCNK9, FluxOR thallium flux fluorescence; active compounds read low; B-score at 10 µM; 1.2% of 310,000 active; AID 488922;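 active means ratio B-score over 3 SD below the library mean, with starting fluorescence within 5 SD of its mean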;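 further: negative B-score means less thallium flux so channel inhibition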
Target sequence (Q9NPC2 whole entry, looked up): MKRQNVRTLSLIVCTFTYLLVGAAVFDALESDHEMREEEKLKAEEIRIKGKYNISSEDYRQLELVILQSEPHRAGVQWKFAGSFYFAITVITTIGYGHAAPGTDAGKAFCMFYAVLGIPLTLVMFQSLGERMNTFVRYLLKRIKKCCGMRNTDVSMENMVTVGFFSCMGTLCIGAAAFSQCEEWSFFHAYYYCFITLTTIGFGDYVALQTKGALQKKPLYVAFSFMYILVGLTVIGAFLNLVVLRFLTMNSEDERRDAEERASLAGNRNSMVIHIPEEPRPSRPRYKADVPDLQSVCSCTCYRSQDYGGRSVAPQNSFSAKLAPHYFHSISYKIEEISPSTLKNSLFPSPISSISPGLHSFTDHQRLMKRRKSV
KCC2 mod: KCC2 (human) Cl- transport modulation; Q9H2X9; KCC2 cells, thallium flux FluoZin-2 fluorescence; B-score of Tl+ flux slope (higher = more flux/activation; lower = inhibition) at 10 µM; 2.2% of 190,000 active;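 active means thallium flux slope and its plate-corrected score both differing from the plate sample mean at a set confidence after two filtering rounds, in either direction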;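 further: slope of fluorescence scaled to starting intensity during 10 to 20 s after thallium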
KCC2 secondary: confirmation of human KCC2 transport modulators | shares compounds with KCC2 mod | HEK293-KCC2, thallium flux, FluoZin2 fluorescence; active compounds read high | normalised thallium flux (F/F0 slope) at 10 µM | 15% of 3,700 active;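 active means thallium flux slope above the same plate's solvent-only control mean plus 3 SD; inconclusive means the two replicate wells disagree; inactive means no significant difference from solvent-only control wells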
KCC2 bumet counter: thallium flux persisting under bumetanide in KCC2 cells, counter-screen secondary assay; 49% of 3,700 active; HEK293-KCC2 + bumetanide/ouabain, thallium flux FluoZin2; active compounds read high; AID 1714; shares compounds with KCC2 mod; normalized thallium flux at 10 µM;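 active means thallium entry rate above the same plate's blocked-transporter control wells by more than 3 SD; inconclusive means the two repeat wells disagree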;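 further: raw slope of fluorescence over initial fluorescence between 10 and 20 s after thallium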
KCC2 secondary2: KCC2 (human) modulation, second secondary assay | shares compounds with KCC2 mod | normalized thallium flux at 10 µM | HEK293-KCC2, thallium flux FluoZin2 fluorescence; actives lie on both sides; F/F0 rise rate, 10–20 s post-thallium | 23% of 3,700 active;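 active means thallium flux slope more than 3 SD above or below the plate's solvent-only control mean, mostly below; inconclusive means the two repeat wells disagreed; inactive means no significant shift from solvent-only controls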;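 further: raw slope with 0.1% DMSO as baseline and bumetanide as block control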
HEK293 Tl flux: parental HEK flux effect, counter-screen | shares compounds with KCC2 mod | HEK293 parental cells, thallium flux FluoZin2, ouabain; baseline-ratio fluorescence slope, 10–20 s after thallium | thallium flux rate (normalised fluorescence) at 10 µM | 46% of 3,700 active;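 active means thallium flux rate significantly above the same plate's solvent-only control wells, beyond their mean plus 3 SD; inconclusive means the two replicate wells gave conflicting results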
KCC2 ouabain: KCC2 (human) modulation, ouabain retest | shares compounds with KCC2 mod | HEK293-KCC2, thallium flux FluoZin2 fluorescence; bidirectional: low = inhibitor, high = activator | raw Tl+ flux slope (below DMSO = inhibition, above = activation) at 10 µM | 48% of 3,700 active | AID 1717;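 active means thallium flux slope beyond 3 SD from same-plate DMSO control mean in most replicates, usually higher, sometimes lower; inconclusive means repeat tests gave conflicting results; inactive means no significant difference from controls in most replicates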;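 further: slope of initial-normalized fluorescence between seconds 10 and 20 after thallium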
HEK293 Tl flux2: counter-screen for KCC2 modulators: effect in parental HEK293 cells; shares compounds with KCC2 mod; thallium flux FluoZin-2 fluorescence slope; thallium flux slope at 10 µM; 33% of 3,700 active;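 active means thallium flux slope above the same plate's solvent-control mean plus 3 SD in both duplicate wells; inconclusive means duplicate wells that disagreed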;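 further: run without ouabain in cells lacking the KCC2 cotransporter; slope of fluorescence scaled to its starting value between 10 and 20 s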
The depositor's hits bear a star.

Results for O=C(O)c1ccc2c(c1)C(=O)N(c1ccc(Nc3ccccc3)cc1)C2=O ?
KCNQ1 inh: inactive; KCNQ1 pot: inactive; KCNK3 block: inactive; hERG rescue: -0.6; KCNK9 block: inactive

What do the screens show for `O=C(O)c1cc2c(N3CCC(Cc4ccccc4)CC3)ncnc2s1`?
KCNQ1 inh: inactive; KCNQ1 pot: inactive; KCNK3 block: inactive; hERG rescue: -0.2; KCNK9 block: inactive; KCC2 mod: -3.18

How did CCc1cc2c(cc3c(=O)n(CC(=O)N4CCN(c5ccccn5)CC4)nc(CC)n32)s1 do in these assays?
KCNQ1 inh: inactive; KCNQ1 pot: inactive; KCNK3 block: inactive; hERG rescue: 2.7; KCNK9 block: inactive; KCC2 secondary: 0.00775; KCC2 bumet counter: 0.00455; KCC2 secondary2: 0.0304; HEK293 Tl flux: 0.00731; KCC2 ouabain: 0.0161; HEK293 Tl flux2: 0.00966

How did COc1ccc(S(=O)(=O)N2CCCC2CNC(=O)C(=O)Nc2ccc(F)cc2)cc1 (stereo not drawn) do in these assays?
KCNQ1 inh: inactive; KCNQ1 pot: inactive; KCNK3 block: inactive; hERG rescue: -16.2; KCNK9 block: inactive

Results for Cc1[nH]c(=S)c(C#N)c2c1CCCC2 ?
KCNQ1 inh: inactive; KCNQ1 pot: inactive; KCNK3 block: inactive; hERG rescue: -5.5; KCNK9 block: inactive; KCC2 mod: 3.77*; KCC2 secondary: 0.00882; KCC2 bumet counter: 0.00863*; KCC2 secondary2: 0.0348; HEK293 Tl flux: 0.0112*; KCC2 ouabain: 0.0212; HEK293 Tl flux2: 0.0113

Results for CCC(C)(C(=O)NC1CCCC1)N(C(=O)CNC(C)=O)c1ccccc1 (stereo not drawn) ?
KCNQ1 inh: inactive; KCNQ1 pot: inactive; KCNK3 block: inactive; hERG rescue: -6.9; KCNK9 block: inactive; KCC2 mod: 0.502

Results for Cc1c(-n2c(SCC(=O)O)nnc2-c2ccccc2Cl)c(=O)n(-c2ccccc2)n1C ?
KCNQ1 inh: inactive; KCNQ1 pot: inactive; KCNK3 block: inactive; hERG rescue: -7.9; KCNK9 block: inactive; KCC2 mod: 0.0455; KCC2 secondary: 0.00911; KCC2 bumet counter: 0.00539; KCC2 secondary2: 0.0318; HEK293 Tl flux: 0.00757; KCC2 ouabain: 0.0202; HEK293 Tl flux2: inconclusive

Results for CC(C)Cn1nnc2c(=O)oc3ccccc3c21 ?
KCNQ1 inh: inactive; KCNQ1 pot: inactive; KCNK3 block: inactive; hERG rescue: -9.7; KCNK9 block: inactive; KCC2 secondary: 0.00878; KCC2 bumet counter: 0.0049; KCC2 secondary2: 0.0268*; HEK293 Tl flux: 0.00524*; KCC2 ouabain: 0.012*; HEK293 Tl flux2: 0.0084*

How did COc1ccc(C)cc1N=Nc1ccc(O)c2ncccc12 do in these assays?
KCNQ1 inh: inactive; KCNQ1 pot: inactive; KCNK3 block: inactive; hERG rescue: -6.8; KCNK9 block: inactive; KCC2 mod: 21.3*; KCC2 secondary: 0.0069; KCC2 bumet counter: 0.0349*; KCC2 secondary2: 0.0389*; HEK293 Tl flux: 0.0212*; KCC2 ouabain: 0.0352*; HEK293 Tl flux2: 0.0226*

How did CCn1c(-c2csc3c2CCC(C)C3)n[nH]c1=S (stereo not drawn) do in these assays?
KCNQ1 inh: inactive; KCNQ1 pot: inactive; KCNK3 block: inactive; hERG rescue: -4.2; KCNK9 block: inactive; KCC2 mod: 11.4*; KCC2 secondary: 0.00711; KCC2 bumet counter: 0.0274*; KCC2 secondary2: 0.0353; HEK293 Tl flux: 0.0236*; KCC2 ouabain: 0.0297*; HEK293 Tl flux2: 0.0141*

How did C/C(N)=C(/C#N)C(=O)CSc1cc(C)c2cc(C)cc(C)c2n1 do in these assays?
KCNQ1 inh: inactive; KCNQ1 pot: inactive; KCNK3 block: inactive; hERG rescue: -11.3; KCNK9 block: inactive; KCC2 mod: 4.12*; KCC2 secondary: 0.0177; KCC2 bumet counter: 0.00565; KCC2 secondary2: 0.0307; HEK293 Tl flux: inconclusive; KCC2 ouabain: 0.0175; HEK293 Tl flux2: 0.0111

What do the screens show for `O=C(CN1C(=O)NC2(CCCC2)C1=O)c1ccc(Cl)s1`?
KCNQ1 inh: inactive; KCNQ1 pot: inactive; KCNK3 block: inactive; hERG rescue: -12.1; KCNK9 block: inactive

What do the screens show for `Cc1ccccc1C(=O)NC1CCN(CC(=O)Nc2ccccc2Cl)CC1`?
KCNQ1 inh: inactive; KCNQ1 pot: inactive; KCNK3 block: inactive; hERG rescue: -5.9; KCNK9 block: inactive

Results for CC(C)c1nc2c(c(=O)c3ccccc3n2C)c(=O)n1CCc1ccccc1 ?
KCNQ1 inh: inactive; KCNQ1 pot: inactive; KCNK3 block: inactive; hERG rescue: -10.0; KCNK9 block: inactive; KCC2 mod: -4.38*; KCC2 secondary: 0.00999; KCC2 bumet counter: 0.022*; KCC2 secondary2: 0.0316; HEK293 Tl flux: 0.0124*; KCC2 ouabain: 0.0207; HEK293 Tl flux2: 0.0106

How did O=C(N/N=C/c1cn(-c2cccs2)nc1-c1ccccc1)c1ccccc1O do in these assays?
KCNQ1 inh: inactive; KCNQ1 pot: inactive; KCNK3 block: inactive; hERG rescue: -11.3; KCNK9 block: inactive; KCC2 mod: 5.44*; KCC2 secondary: 0.00963; KCC2 bumet counter: 0.019*; KCC2 secondary2: 0.0325; HEK293 Tl flux: 0.0106*; KCC2 ouabain: 0.0226; HEK293 Tl flux2: inconclusive

Results for O=C(N=C1SC2CS(=O)(=O)CC2N1c1c(Cl)cccc1Cl)C1CC1 (stereo not drawn) ?
KCNQ1 inh: inactive; KCNQ1 pot: inactive; KCNK3 block: inactive; hERG rescue: -8.7; KCNK9 block: inactive

Results for Cc1ccc(-n2c(C)cc(-c3csc(N)n3)c2C)cc1 ?
KCNQ1 inh: inactive; KCNQ1 pot: inactive; KCNK3 block: inactive; hERG rescue: -11.5; KCNK9 block: inactive; KCC2 mod: -3.19*; KCC2 secondary: 0.0086; KCC2 bumet counter: 0.00625; KCC2 secondary2: 0.0355; HEK293 Tl flux: inconclusive; KCC2 ouabain: 0.0194; HEK293 Tl flux2: 0.0116

Assay outcomes deposited in PubChem by several laboratories.
